Among the data in ChEMBL document CHEMBL1156524, “Profiling the enzymatic properties and inhibition of human complement factor B” (J Biol Chem, 2007) are IC50 and Activity values, retold here.

The source made the active and inactive calls. The rule behind the calls is not given here. Residues, ends and D or L forms follow the SMILES beside them.

Assay [1] has as its target T1, Complement factor B (Homo sapiens, UniProt P00751). Description: Inhibition of human complement factor B. The procedure, abridged: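 Chromogenic assay: 50 nM factor B, 0.5 mM Ac-SHLGLAR-pNA, 100 mM glycine-HCl pH 9.5, 37 °C. Eleven inhibitor concentrations from 1 µM to 1 mM. pNA release monitored at 405 nm; buffer alone as positive control.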
In assay [2] the target is T1, Complement factor B. Description: Inhibition of human complement factor B at 100 uM. The gist of the method:
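Competition format: 50 nM factor B with 100 µM inhibitor and Ac-SHLGLAR-pNA at 0.5, 2.5, 5 or 10 mM, in 100 mM glycine-HCl pH 9.5 at 37 °C. Absorbance increase followed at 405 nm.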

Assay [3] addresses T1, Complement factor B. Description: Inhibition of human complement factor B assessed as […] at pH 10.2. The procedure, abridged:
(§1)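 Purified factor B 4 µg with C3 10 µg, 3 h at 37 °C in 100 mM glycine-HCl pH 10.2 with 154 mM NaCl. Buffer or inhibitor at 0.01, 0.1, 0.25 or 0.5 mM. C3 cleavage products resolved on 7% and 12% gels.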

The target in assay [4] is T1, Complement factor B. Description: Inhibition of human C3 convertase assessed as C3a formation after 30 mins by 7% gel analysis. The procedure, abridged:
(§2)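 Convertase (CVF.Bb) preformed from cobra venom factor 12 µg, factor B 8 µg and factor D 0.2 µg in PBS pH 7.4 with 1 mM MgCl2, 1 h at 37 °C, then diluted with PBS containing 20 mM EDTA. C3 10 µg plus convertase incubated 30 min at 37 °C in PBS pH 7.4 with buffer or inhibitor at 0.01–0.5 mM. C3a formation read on gels loaded with 2.5 µg C3/well (7%) or 5.0 µg (12%).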

Assay [5] concerns the target T1, Complement factor B. Description: Inhibition of human C3 convertase assessed as C3a formation after 30 mins by 12% gel analysis. The gist of the method:
as §2

For assay [6], the species on record is Homo sapiens. Description: Inhibition of human C3bBb convertase assessed as C3 cleavage after 30 mins by 7% gel analysis. The procedure, abridged: (§3)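 Native convertase assembled in situ: C3 10 µg, factor B 0.5 µg and factor D 0.05 µg, 30 min at 37 °C in PBS pH 7.4 with 1 mM MgCl2 and 154 mM NaCl. Inhibitor at 0.25, 0.5 and 1.0 mM; leupeptin and PMSF at 1.0 mM as controls. C3 to C3a cleavage read on 7% or 12% gels.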

For assay [7], the species on record is Homo sapiens. Description: Inhibition of human C3bBb convertase assessed as C3 cleavage after 30 mins by 12% gel analysis. The procedure, abridged: as §3
Assay [8] concerns the target T1, Complement factor B. Description: Inhibition of human complement factor B assessed as cleavage of C3 convertase to C3b at pH 10.2. The procedure, abridged:
as §1

Assay [9] can be described thus: Inhibition of trypsin mediated cleavage of AcSHLGLAR-pNA. The gist of the method:
(§4)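 Ac-SHLGLAR-pNA at 0.5 mM final in 10 mM Hepes, 10 mM Tris, 150 mM NaCl, 0.1% PEG, pH 7.4; 150 µL wells; read at 405 nm, 37 °C. Trypsin at 133 nM final, inhibitor at eleven 2-fold dilutions from 26.6 µM, in triplicate. Thrombin at 0.5 U per well, inhibitor at eleven 2-fold dilutions from 666 µM, in duplicate.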

The nature of assay [10]: Inhibition of thrombin mediated cleavage of AcSHLGLAR-pNA. The gist of the method:
as §4

Assay [11] is filed under the species Homo sapiens. Description: Inhibition of human C3bBb convertase assessed as C3 cleavage at 1 mM after 30 mins by 7% gel analysis. The procedure, abridged:
(§5)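 Native C3 convertase formed in situ: C3 (10 µg), human factor B (0.5 µg) and factor D (0.05 µg) incubated 30 min at 37 °C in 32 µL PBS pH 7.4 with 1 mM MgCl2 and 154 mM NaCl, plus buffer or inhibitor (0.25–1.0 mM). Cleavage of C3 to C3a read by SDS-PAGE, 2.5 µg C3/well on 7% gel and 5 µg C3/well on 12% gel.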

The species named for assay [12] is Homo sapiens. Description: Inhibition of human C3bBb convertase assessed as C3 cleavage at 1 mM after 30 mins by 12% gel analysis. The procedure, abridged:
as §5

T1 sequence (P00751 whole entry): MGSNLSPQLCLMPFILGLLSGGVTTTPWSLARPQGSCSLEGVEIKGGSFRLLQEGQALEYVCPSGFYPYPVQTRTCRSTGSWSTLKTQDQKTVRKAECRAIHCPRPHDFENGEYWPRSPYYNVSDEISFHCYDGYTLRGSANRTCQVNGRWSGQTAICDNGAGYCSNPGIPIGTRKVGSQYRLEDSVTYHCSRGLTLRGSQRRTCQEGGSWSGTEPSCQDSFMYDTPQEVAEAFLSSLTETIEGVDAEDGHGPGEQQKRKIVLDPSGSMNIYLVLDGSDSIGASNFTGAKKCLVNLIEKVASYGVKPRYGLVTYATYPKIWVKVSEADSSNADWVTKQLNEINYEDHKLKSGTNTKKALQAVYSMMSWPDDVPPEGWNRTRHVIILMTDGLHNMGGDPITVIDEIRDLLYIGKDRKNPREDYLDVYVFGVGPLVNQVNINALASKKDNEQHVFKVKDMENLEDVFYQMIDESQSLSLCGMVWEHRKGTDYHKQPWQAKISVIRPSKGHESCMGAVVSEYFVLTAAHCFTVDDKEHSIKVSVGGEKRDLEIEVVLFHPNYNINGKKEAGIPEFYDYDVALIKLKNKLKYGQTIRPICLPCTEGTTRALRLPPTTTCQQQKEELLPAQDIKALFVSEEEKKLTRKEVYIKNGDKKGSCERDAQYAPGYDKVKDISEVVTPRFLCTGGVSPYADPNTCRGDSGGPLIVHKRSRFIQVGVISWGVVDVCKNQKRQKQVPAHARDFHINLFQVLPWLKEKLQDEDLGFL

Usually IC50 stands for the point on the concentration scale where inhibition reaches its midpoint. The low end stands for inhibition by little substance, the high end for a need for much substance. Consider `CC(=O)N[C@@H](CO)C(=O)N[C@@H](Cc1cnc[nH]1)C(=O)N[C@@H](CC(C)C)C(=O)NCC(=O)N[C@@H](CC(C)C)C(=O)N[C@@H](C)C(=O)N[C@H](C=O)CCCNC(=N)N` (Ac-SHLGLAR-aldehyde), for which the IC50 turned out to be 19 µM against Complement factor B [1], 716 µM in [9] and 24 µM in assay [10]. In addition, the Activity entry at Complement factor B [2], at Complement factor B [3], on Complement factor B [4], at Complement factor B [5], in the assay listed under Homo sapiens [6] and in the assay filed under Homo sapiens [7] was “Dose-dependent effect” throughout. In addition, the outcome on Complement factor B [8] was Active.

`CC(=O)N[C@@H](CC(C)C)C(=O)N[C@@H](CC(C)C)C(=O)N[C@H](C=O)CCCNC(=N)N`: the result in the assay listed under Homo sapiens [11] and in the assay filed under Homo sapiens [12] was inactive.

In the case of `O=S(=O)(F)Cc1ccccc1`, the outcome in the assay listed under Homo sapiens [11] and in the assay filed under Homo sapiens [12] was inactive.
